Source: ChEMBL document CHEMBL1146037, “Design and discovery of a novel dipeptidyl-peptidase IV (CD26)-based prodrug approach” (J Med Chem, 2006)
The source made the active and inactive calls. No cut-off for these calls is given here.

How the values were obtained:
Dipeptidyl peptidase 4 [1] = molecular target: T1, Dipeptidyl peptidase 4 (Homo sapiens, UniProt P27487); test: Conversion of prodrug to parent drug NAP-TSAO-T catalyzed by CD26 after 1 hr; assay type: ADME; set-up: concentration or dose not given beside the values
T1 sequence (P27487 whole entry): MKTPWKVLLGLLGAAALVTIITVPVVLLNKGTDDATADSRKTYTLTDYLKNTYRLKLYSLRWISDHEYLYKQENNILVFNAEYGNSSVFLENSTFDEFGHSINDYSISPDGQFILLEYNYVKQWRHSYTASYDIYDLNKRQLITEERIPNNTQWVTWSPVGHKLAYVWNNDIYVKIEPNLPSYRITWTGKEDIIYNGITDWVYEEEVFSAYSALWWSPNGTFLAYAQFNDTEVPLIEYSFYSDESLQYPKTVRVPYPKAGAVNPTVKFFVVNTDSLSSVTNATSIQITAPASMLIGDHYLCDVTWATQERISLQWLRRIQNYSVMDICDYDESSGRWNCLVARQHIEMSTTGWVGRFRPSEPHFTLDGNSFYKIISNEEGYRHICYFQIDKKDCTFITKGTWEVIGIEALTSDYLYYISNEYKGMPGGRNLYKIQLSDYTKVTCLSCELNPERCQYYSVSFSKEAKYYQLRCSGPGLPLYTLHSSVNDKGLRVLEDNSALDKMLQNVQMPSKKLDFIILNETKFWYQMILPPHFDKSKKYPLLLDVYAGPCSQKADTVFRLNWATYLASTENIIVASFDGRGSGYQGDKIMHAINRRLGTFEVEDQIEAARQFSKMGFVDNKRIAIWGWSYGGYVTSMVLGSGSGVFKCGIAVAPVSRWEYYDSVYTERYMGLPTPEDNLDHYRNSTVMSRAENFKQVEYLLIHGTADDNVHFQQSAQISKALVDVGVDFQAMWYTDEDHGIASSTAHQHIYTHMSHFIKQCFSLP

Bos taurus [2] = species on record: Bos taurus; test: Conversion of prodrug to parent drug NAP-TSAO-T catalyzed by bovin serum after 24 hrs; assay type: ADME, organism-based; conditions: cattle
How it was run: (§1)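 Prodrug at 50 µM incubated at 37 °C with human or bovine serum diluted in PBS (5, 2.5, 1 or 0.5%). Samples are quenched in cold methanol and centrifuged, and the supernatant is run on reverse-phase RP-8 HPLC (phosphate/heptanesulfonate pH 3.2–acetonitrile gradient). Parent compound formed is quantified at 3, 6 or 24 h.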

CCRF-CEM [3] = test: Antiviral activity against HIV1 assessed as inhibition of HIV1-induced cytopathicity in CEM cells; assay type: functional, cell-based; conditions: Homo sapiens
How it was run: (§2)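 CEM and MT-4 cell cultures infected with HIV-1 or HIV-2, with compounds diluted into culture medium from DMSO stocks. Antiviral activity is read at day 4 post-infection and reported as EC50.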

Homo sapiens [4] = species on record: Homo sapiens; test: Conversion of prodrug to parent drug NAP-TSAO-T catalyzed by 2.5% human serum after 3 hrs; assay type: ADME, organism-based; how it was run: as §1
Homo sapiens [5] = species on record: Homo sapiens; test: Conversion of prodrug to parent drug NAP-TSAO-T catalyzed by 2.5% human serum after 6 hrs; assay type: ADME, organism-based; how it was run: as §1
[6] = molecular target: T2, CD26 (Dipeptidyl peptidase 4) (Homo sapiens, UniProt P27487); test: Inhibition of CD26-catalyzed GlyPro-pNA hydrolysis at 100 uM; conditions: CD26 (dipeptidyl peptidase 4) enzyme, probe GlyPro-pNA
T2 sequence (P27487 whole entry): as above

Dipeptidyl peptidase 4 [7] = molecular target: T1, Dipeptidyl peptidase 4; test: Conversion of prodrug to parent drug NAP-TSAO-T catalyzed by CD26 after 24 hrs; assay type: ADME; set-up: concentration or dose not given beside the values
[8] = molecular target: Human immunodeficiency virus type 1 reverse transcriptase (Human immunodeficiency virus 1, UniProt Q72547); test: Inhibition of recombinant HIV1 reverse transcriptase
Bos taurus [9] = species on record: Bos taurus; test: Conversion of prodrug to parent drug NAP-TSAO-T catalyzed by bovin serum after 6 hrs; assay type: ADME, organism-based; conditions: cattle; how it was run: as §1
CCRF-CEM [10] = test: Antiproliferative activity against human CEM cell line; assay type: functional
How it was run: (§3)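 Cytostatic assay: compounds made up as DMSO stocks and diluted in culture medium. CC50 is the concentration that inhibits MT-4 or CEM cell proliferation by 50%.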

CCRF-CEM [11] = test: Antiviral activity against HIV2 assessed as inhibition of HIV2-induced cytopathicity in CEM cells; assay type: functional, cell-based; how it was run: as §2
MT4 [12] = test: Antiviral activity against HIV1 assessed as inhibition of HIV1-induced cytopathicity in MT4 cells; assay type: functional, cell-based; conditions: Homo sapiens; how it was run: as §2
MT4 [13] = test: Antiviral activity against HIV2 assessed as inhibition of HIV2-induced cytopathicity in MT4 cells; assay type: functional, cell-based; how it was run: as §2
Dipeptidyl peptidase 4 [14] = molecular target: T1, Dipeptidyl peptidase 4; test: Conversion of prodrug to parent drug NAP-TSAO-T catalyzed by CD26 after 4 hrs; assay type: ADME; set-up: concentration or dose not given beside the values
[15] = molecular target: T2, CD26 (Dipeptidyl peptidase 4); test: Inhibition of CD26-catalyzed GlyPro-pNA hydrolysis at 20 uM; conditions: CD26 (dipeptidyl peptidase 4) enzyme, probe GlyPro-pNA
MT4 [16] = test: Antiproliferative activity against human MT4 cell line; assay type: functional; how it was run: as §3

Activity (Dipeptidyl peptidase 4 [1]): 37%
Activity (Bos taurus [2]): 50%
EC50 (CCRF-CEM [3]): 0.13 µM
Activity (Homo sapiens [4]): 30%
Activity (Homo sapiens [5]): 50%
inhibition at 100 µM [6]: 70%
Activity (Dipeptidyl peptidase 4 [7]): 61%
IC50 [8]: 6.6 µM
Activity (Bos taurus [9]): 20%
Activity (Dipeptidyl peptidase 4 [14]): 62%
inhibition at 20 µM [15]: 50%
Structure (SMILES): Cc1cn(C2OC(CO[Si](C)(C)C(C)(C)C)C3(OS(=O)(=O)C=C3N)C2O[Si](C)(C)C(C)(C)C)c(=O)n(CCCNC(=O)[C@@H]2CCCN2C(=O)[C@@H](N)C(C)C)c1=O (stereo partly specified)
CC50 (CCRF-CEM [10]): 10 µM
Activity (CCRF-CEM [11]): inactive
EC50 (MT4 [12]): 0.3 µM
Activity (MT4 [13]): inactive
CC50 (MT4 [16]): 11 µM
